Laboratory results taken from publication PMC3838623 (Journal of Pharmaceutical Sciences, 2013).
Read-outs that look alike come from different tables or passages of the source.

Assays:
[1] = system: plasma proteins; conditions: liraglutide concentration 10^2 pM, cited from earlier work
[2] = system: plasma proteins (human plasma); assay: Reiterated stepwise equilibrium dialysis, plasma protein binding; assay type: in vitro ADME; conditions: two-sided ANOVA
Outline: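 Human plasma spiked with test compound (final 10^6, 10^4 or 10^2 pM) was placed in a 1.0 mL dialysis sac inside a buffer chamber pre-coated with compound-containing buffer. Compound was present in both chambers at inner–outer ratios of 100:1 or 50:1. Dialysis ran 4–5 h at 37 ± 2°C with slow rotation, in triplicate, with radioactivity counting. % bound relative to pre-incubation; mean (SD) analysed by two-sided ANOVA for gender and concentration.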

[3] = cited from earlier work
[4] = system: plasma proteins; conditions: cited from earlier work

Substance	mean (SD) unbound percentage ([1]; healthy subjects)	mean (SD) unbound percentage ([1]; subjects with mild hepatic impairment)	estimated difference in protein binding, 10^2 pM compared with 10^4 pM ([2]; p = 0.581) [%]	estimated difference in protein-bound liraglutide, females vs. males ([2]; p = 0.593) [%]	plasma half-life [3]	liraglutide pharmacokinetics in renal impairment ([3]; subjects with mild-to-severe renal impairment versus healthy subjects)	plasma protein binding [4]
liraglutide	0.53% (0.46)	0.59% (0.61)	0.05	−0.18	approximately 13 h	not altered	–
exenatide: GLP-1 receptor agonist with shorter duration of action, twice-daily administration	–	–	–	–	–	–	does not demonstrate significant levels of plasma protein binding
